Assay outcomes from PubChem.
Shown are actives, neighbours in structure and some others; about 3.3% of the full set was active somewhere.
ABCB1 inh – inhibitors of human ABCB1 transporter, ABCG2 counter-screen | CCRF-Adr cells, JC-1 efflux, flow cytometry | inhibition, % at 6.6 µM | 190,000 compounds, 0.067% hits | AID 1326; in the data active = inhibition above about 40%;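 also: higher value means more JC-1 retained so stronger ABCB1 efflux block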
KCC2 mod – modulators of human KCC2 chloride dependent transport; Q9H2X9; KCC2 cells, thallium flux FluoZin-2 fluorescence; AID 1456; B-score of Tl+ flux slope (higher = more flux/activation; lower = inhibition) at 10 µM; 190,000 compounds, 2.2% hits;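 active = thallium flux slope and its plate-corrected score both differing from the plate sample mean at a set confidence after two filtering rounds, in either direction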;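 also: slope of fluorescence scaled to starting intensity during 10 to 20 s after thallium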
PMI activator – phosphomannose isomerase (human) activation; P34949; purified human PMI, coupled resazurin fluorescence, 20 min; stronger effect = higher value; 1 = vehicle control, 0 substrate-free wells; activation factor at 20 µM; 190,000 compounds, 0.005% hits; AID 1214;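 active = activation factor of 2 or more at 20 µM, relative to plate controls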
Target sequence (P34949 whole entry, looked up): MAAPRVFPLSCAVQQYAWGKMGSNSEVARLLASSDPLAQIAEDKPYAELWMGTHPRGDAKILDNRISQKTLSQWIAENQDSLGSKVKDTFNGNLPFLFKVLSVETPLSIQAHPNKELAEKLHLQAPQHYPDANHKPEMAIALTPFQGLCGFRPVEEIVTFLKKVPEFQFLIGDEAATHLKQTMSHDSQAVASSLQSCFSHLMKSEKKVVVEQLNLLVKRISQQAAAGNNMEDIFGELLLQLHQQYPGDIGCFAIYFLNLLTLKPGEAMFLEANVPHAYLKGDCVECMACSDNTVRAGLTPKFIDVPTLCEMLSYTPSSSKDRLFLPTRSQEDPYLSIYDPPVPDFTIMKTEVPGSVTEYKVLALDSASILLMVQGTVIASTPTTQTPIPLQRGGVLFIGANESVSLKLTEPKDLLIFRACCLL
ABCG2 block – blocks JC-1 efflux by human ABCG2 transporter; Q9UNQ0; IgMXP3 cells, flow cytometry; inhibition, % at 6.6 µM; 190,000 compounds, 0.1% hits; AID 1325;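 active = inhibition above 80%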
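Test system: IgMXP3 (ABCG2) plus far-red-tagged CCRF-Adr (ABCB1) cells. Reagent: JC-1 dye as substrate. Timing: 10 min exposure at 25 °C with rotation, no wash. Measured by: flow cytometric JC-1 green MFI at 530 nm. Read-out: percent efflux inhibition, scaled nicardipine 100% to DMSO 0%. Control set: nicardipine and DMSO wells.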
ROMK mod – modulates human ROMK potassium channel activity | Tet-inducible ROMK, thallium flux fluorescence; actives lie on both sides | 130,000 compounds, 2% hits | P48048 | B-score at 10 µM;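 active = signal ratio slope over the read window, or its plate-corrected B-score, at least 3 SD from the plate mean, either direction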;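 also: B-score of the F/F0 ratio slope over 7 to 12 s after thallium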
Target sequence (P48048 whole entry, looked up): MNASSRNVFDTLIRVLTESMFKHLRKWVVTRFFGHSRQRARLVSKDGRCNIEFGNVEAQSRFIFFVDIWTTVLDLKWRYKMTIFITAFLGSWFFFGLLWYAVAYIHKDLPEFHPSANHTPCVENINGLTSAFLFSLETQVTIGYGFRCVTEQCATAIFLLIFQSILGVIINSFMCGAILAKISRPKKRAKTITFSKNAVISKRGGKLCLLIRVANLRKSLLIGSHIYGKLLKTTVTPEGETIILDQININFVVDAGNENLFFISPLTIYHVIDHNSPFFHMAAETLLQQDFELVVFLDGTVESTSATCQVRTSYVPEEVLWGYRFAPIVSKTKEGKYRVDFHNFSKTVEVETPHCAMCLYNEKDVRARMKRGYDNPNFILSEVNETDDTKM
PMI act hi M6P – increases human PMI activity with near-saturating mannose 6-phosphate; 190,000 compounds, 0.34% hits; activation factor at 20 µM; P34949; coupled PMI enzyme assay, resazurin fluorescence, 20 min; stronger effect = higher value; 1 = untreated enzyme, 0 = substrate-free blank;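 active = activation factor of 2 or more at 20 µM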
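Test system: human phosphomannose isomerase with PGI, G6PDH, diaphorase coupling enzymes / Doses: 20 µM compound, 1% DMSO / Times: enzyme reaction with compound 20 min at room temperature / Measured by: Diaphorase-driven resazurin-to-resorufin fluorescence, excitation 544, emission 590 nm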
KCC2 secondary – KCC2 (human) modulation, secondary assay | 3,700 compounds, 15% hits | normalised thallium flux (F/F0 slope) at 10 µM | shares compounds with KCC2 mod | HEK293-KCC2, thallium flux, FluoZin2 fluorescence; stronger effect = higher value;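 active = thallium flux slope above the same plate's solvent-only control mean plus 3 SD; inconclusive = the two replicate wells disagree; inactive = no significant difference from solvent-only control wells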
KCC2 bumet counter – thallium flux persisting under bumetanide in KCC2 cells, counter-screen secondary assay; shares compounds with KCC2 mod; HEK293-KCC2 + bumetanide/ouabain, thallium flux FluoZin2; stronger effect = higher value; normalized thallium flux at 10 µM; 3,700 compounds, 49% hits;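 active = thallium entry rate above the same plate's blocked-transporter control wells by more than 3 SD; inconclusive = the two repeat wells disagree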;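 also: raw slope of fluorescence over initial fluorescence between 10 and 20 s after thallium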
KCC2 sec2 – confirmation of human KCC2 transport modulators. shares compounds with KCC2 mod. 3,700 compounds, 23% hits. normalized thallium flux at 10 µM. HEK293-KCC2, thallium flux FluoZin2 fluorescence; actives lie on both sides; F/F0 rise rate, 10–20 s post-thallium;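 active = thallium flux slope more than 3 SD above or below the plate's solvent-only control mean, mostly below; inconclusive = the two repeat wells disagreed; inactive = no significant shift from solvent-only controls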
HEK293 Tl flux – parental HEK flux effect, counter-screen; 3,700 compounds, 46% hits; shares compounds with KCC2 mod; AID 1716; HEK293 parental cells, thallium flux FluoZin2, ouabain; baseline-ratio fluorescence slope, 10–20 s after thallium; thallium flux rate (normalised fluorescence) at 10 µM;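 active = thallium flux rate significantly above the same plate's solvent-only control wells, beyond their mean plus 3 SD; inconclusive = the two replicate wells gave conflicting results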
KCC2 retest ouab – KCC2 (human) modulation, ouabain retest; shares compounds with KCC2 mod; 3,700 compounds, 48% hits; HEK293-KCC2, thallium flux FluoZin2 fluorescence; bidirectional: low = inhibitor, high = activator; raw Tl+ flux slope (below DMSO = inhibition, above = activation) at 10 µM;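 active = thallium flux slope beyond 3 SD from same-plate DMSO control mean in most replicates, usually higher, sometimes lower; inconclusive = repeat tests gave conflicting results; inactive = no significant difference from controls in most replicates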;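 also: slope of initial-normalized fluorescence between seconds 10 and 20 after thallium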
HEK293 Tl flux2 – acts in parental HEK cells, second KCC2 counter-screen; shares compounds with KCC2 mod; HEK293 parental, thallium flux FluoZin-2 fluorescence slope; thallium flux slope at 10 µM; 3,700 compounds, 33% hits; AID 1718;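 active = thallium flux slope above the same plate's solvent-control mean plus 3 SD in both duplicate wells; inconclusive = duplicate wells that disagreed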;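 also: run without ouabain in cells lacking the KCC2 cotransporter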
Each line names hits and unclear results; the compound was inactive in the other large screens (follow-up assays come after a bar, where shown).

Cc1ccc(S(=O)(=O)/N=C2/NC(=O)/C(=C/c3ccncc3)S2)cc1	none
Cc1[nH]n(C(N)=S)c(=O)c1N=Nc1ccc2ccccc2c1	KCC2 mod 32 | KCC2 secondary inactive | KCC2 bumet counter 0.088 | KCC2 sec2 inconclusive | HEK293 Tl flux 0.027 | KCC2 retest ouab 0.036 | HEK293 Tl flux2 0.019
Cc1ccc(NC2(c3nnnn3-c3c(C)cccc3C)CCCCC2)cc1	none
Fc1ccc(C[n+]2csc3ccccc32)cc1	none (no result: ROMK mod)
COc1ccccc1/C=C/C(=O)Nc1cccc(C(C)=O)c1	none
CCOC(=O)c1csc(Nc2nc3ccc(F)cc3s2)n1	KCC2 mod 27 (no result: ROMK mod) | KCC2 secondary 0.02 | KCC2 bumet counter 0.079 | KCC2 sec2 inactive | HEK293 Tl flux 0.056 | KCC2 retest ouab 0.057 | HEK293 Tl flux2 0.018
Cc1ccccc1C(=O)N1CCN(c2ccc(NC(=S)NC(=O)c3cccs3)cc2)CC1	none | KCC2 secondary inactive | KCC2 bumet counter 0.015 | KCC2 sec2 inactive | HEK293 Tl flux inactive | KCC2 retest ouab inactive | HEK293 Tl flux2 inactive
COC(=O)COc1ccc(NS(=O)(=O)c2cccc([N+](=O)[O-])c2)cc1	none
CCOc1ccc(N(CC(=O)N/N=C/c2ccc(OC(C)C)cc2)S(C)(=O)=O)cc1	none
Cc1ccc(C(=O)NN2C(=O)/C(=C/c3cn(C)c4ccccc34)SC2=S)cc1	KCC2 mod -3.7 | KCC2 secondary 0.0046 | KCC2 bumet counter inactive | KCC2 sec2 0.026 | HEK293 Tl flux 0.0051 | KCC2 retest ouab 0.025 | HEK293 Tl flux2 inactive
O=C1OC(Nc2ccc(F)cc2F)c2ccccc21 (centres undefined)	none (no result: KCC2 mod) | KCC2 secondary inactive | KCC2 bumet counter inactive | KCC2 sec2 inactive | HEK293 Tl flux inactive | KCC2 retest ouab inactive | HEK293 Tl flux2 inactive
NC(=O)NNc1ncc(C(F)(F)F)cc1Cl	none
O=C(Nc1nnc(SCc2ccc(F)cc2)s1)c1ccccn1	KCC2 mod 44 | KCC2 secondary inactive | KCC2 bumet counter 0.039 | KCC2 sec2 inconclusive | HEK293 Tl flux 0.036 | KCC2 retest ouab 0.036 | HEK293 Tl flux2 0.027
Cc1ccc(N2C(=O)C(Cc3ccc(O)cc3)NC2=S)cc1C (centres undefined)	KCC2 mod -3.9 | KCC2 secondary inactive | KCC2 bumet counter inactive | KCC2 sec2 inactive | HEK293 Tl flux inactive | KCC2 retest ouab inactive | HEK293 Tl flux2 inactive
NC(=O)c1ccc(C(F)(F)F)cn1	none
Cc1ccc(-c2nn(Cc3ccccc3)cc2/C=C/C(=O)O)cc1C	KCC2 mod -8.1 | KCC2 secondary inactive | KCC2 bumet counter inactive | KCC2 sec2 0.021 | HEK293 Tl flux inactive | KCC2 retest ouab 0.011 | HEK293 Tl flux2 inactive
Cc1ccccc1-n1c(=S)[nH]c2nc3c(cc2c1=O)CCCC3	KCC2 mod 25 | KCC2 secondary 0.0255 | KCC2 bumet counter 0.0689 | KCC2 sec2 0.0454 | HEK293 Tl flux 0.0462 | KCC2 retest ouab 0.0434 | HEK293 Tl flux2 0.035
O=C(O)/C=C/c1cn(Cc2ccccc2)nc1-c1ccccc1	KCC2 mod -3.2 (no result: ROMK mod) | KCC2 secondary inactive | KCC2 bumet counter inactive | KCC2 sec2 inconclusive | HEK293 Tl flux inactive | KCC2 retest ouab 0.015 | HEK293 Tl flux2 inactive
O=C(CCC(=O)OCC(F)(F)C(F)F)Nc1ccc(F)cc1F	none
O=C(Nc1nc(-c2ccncc2)cs1)c1ccco1	none (no result: KCC2 mod) | KCC2 secondary inactive | KCC2 bumet counter inactive | KCC2 sec2 inactive | HEK293 Tl flux inactive | KCC2 retest ouab inactive | HEK293 Tl flux2 inactive
O=C(Nc1nc2ccccc2s1)c1cnccn1	none
Cc1ccc(/C=C2/SC(=O)NC2=S)o1	KCC2 mod 94 | KCC2 secondary inconclusive | KCC2 bumet counter 0.07 | KCC2 sec2 0.098 | HEK293 Tl flux 0.1 | KCC2 retest ouab 0.094 | HEK293 Tl flux2 0.099
S=c1[nH]nc(COc2ccccc2)n1/N=C/C=C/c1ccccc1	KCC2 mod 12 | KCC2 secondary 0.014 | KCC2 bumet counter 0.14 | KCC2 sec2 inactive | HEK293 Tl flux 0.021 | KCC2 retest ouab 0.056 | HEK293 Tl flux2 inconclusive
COc1ccc(CN2C3CCCC2CC(NC(=O)Nc2ccccc2C)C3)cc1 (centres undefined)	KCC2 mod 2.5 | KCC2 secondary inactive | KCC2 bumet counter inactive | KCC2 sec2 inactive | HEK293 Tl flux inconclusive | KCC2 retest ouab inactive | HEK293 Tl flux2 inactive
Cn1nc(C(F)(F)F)c(-c2cccc(C(F)(F)F)c2)c1NC(=O)CSCC(=O)O	none (no result: ABCB1 inh, PMI activator, ABCG2 block, PMI act hi M6P)
Cc1ccc(NC(=O)CSc2n[nH]c(=O)n2C2CC2)cc1S(=O)(=O)N1CCOCC1	none
Cn1nc([N+](=O)[O-])nc1Sc1cccc2cccnc12	KCC2 mod 7.6 | KCC2 secondary inactive | KCC2 bumet counter 0.023 | KCC2 sec2 inactive | HEK293 Tl flux 0.013 | KCC2 retest ouab inactive | HEK293 Tl flux2 inactive
O=c1c2ccccc2nc2n1C(CSc1ccccc1)CS2 (centres undefined)	none
COc1ccc(NC(=O)CCCCCN2C(=O)CCC2=O)cc1Cl	none (no result: KCC2 mod) | KCC2 secondary inactive | KCC2 bumet counter inconclusive | KCC2 sec2 inactive | HEK293 Tl flux inactive | KCC2 retest ouab inactive | HEK293 Tl flux2 inactive
CCn1ncc(Cl)c1C(=O)NC(=S)Nc1c(C)cc(C)cc1[N+](=O)[O-]	KCC2 mod 85 | KCC2 secondary 0.033 | KCC2 bumet counter 0.15 | KCC2 sec2 0.044 | HEK293 Tl flux 0.076 | KCC2 retest ouab 0.072 | HEK293 Tl flux2 0.026
CCCOc1ccc(C(=O)NC(=S)NNC(=O)c2c(-c3ccccc3)noc2C)cc1	KCC2 mod 62.1 (no result: ABCB1 inh, PMI activator, ABCG2 block, ROMK mod, PMI act hi M6P) | KCC2 secondary 0.0215 | KCC2 bumet counter 0.0645 | KCC2 sec2 inconclusive | HEK293 Tl flux 0.0446 | KCC2 retest ouab 0.0398 | HEK293 Tl flux2 0.0402
